{"source": "ChEMBL document CHEMBL4382192", "about": "“Discovery of a potent dual ALK and EGFR T790M inhibitor” (Eur J Med Chem, 2017)", "key": {"[1]": {"target": "Calcium/calmodulin-dependent protein kinase kinase 1 (Homo sapiens) (UniProt Q8N5S9)", "experiment": "Binding affinity to wild-type human partial length CAMKK1 (R65 to E414 residues) expressed in bacterial expression system assessed as residual binding level at 1 uM by Kinomescan method relative to control"}, "[2]": {"target": "Rho-associated protein kinase 1 (Homo sapiens) (UniProt Q13464)", "experiment": "Binding affinity to wild-type human partial length ROCK1 (M1 to R415 residues) expressed in mammalian expression system assessed as residual binding level at 1 uM by Kinomescan method relative to control"}, "[3]": {"target": "Mitogen-activated protein kinase 3 (Homo sapiens) (UniProt P27361)", "experiment": "Binding affinity to wild-type human full length ERK1 (M1 to P379 residues) expressed in bacterial expression system assessed as residual binding level at 1 uM by Kinomescan method relative to control", "in_short": "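Single-point kinome-wide KINOMEscan binding panel, test compound at 1 μM, run by the provider's standard protocol.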"}, "[4]": {"target": "Mitogen-activated protein kinase 11 (Homo sapiens) (UniProt Q15759)", "experiment": "Binding affinity to wild-type human full length p38-beta (M1 to Q364 residues) expressed in bacterial expression system assessed as residual binding level at 1 uM by Kinomescan method relative to control"}, "[5]": {"experiment": "Volume of distribution at steady state in mouse at 2 mg/kg, iv", "assay_type": "ADME, organism-based", "details": "in vivo, read-out: Vdss"}, "[6]": {"target": "Cyclin-dependent kinase 4/cyclin D1 (Homo sapiens) (UniProt P11802+P24385)", "experiment": "Binding affinity to wild-type human full length CDK4/cyclinD1 (M1 to E303 residues) expressed in mammalian expression system assessed as residual binding level at 1 uM by Kinomescan method relative to control"}, "[7]": {"target": "Cytoplasmic tyrosine-protein kinase BMX (Homo sapiens) (UniProt P51813)", "experiment": "Binding affinity to wild-type human full length BMX (M1 to H675 residues) expressed in bacterial expression system assessed as residual binding level at 1 uM by Kinomescan method relative to control"}, "[8]": {"target": "Ribosomal protein S6 kinase alpha-3 (Homo sapiens) (UniProt P51812)", "experiment": "Binding affinity to wild-type human partial length N-terminal RSK2 kinase domain 1 (M1 to D394 residues) expressed in mammalian expression system assessed as residual binding level at 1 uM by Kinomescan method relative to control"}, "[9]": {"target": "Serine/threonine-protein kinase 35 (Homo sapiens) (UniProt Q8TDR2)", "experiment": "Binding affinity to wild-type human partial length STK35 (G182 to A534 residues) expressed in bacterial expression system assessed as residual binding level at 1 uM by Kinomescan method relative to control"}, "[10]": {"target": "Mitogen-activated protein kinase kinase kinase kinase 4 (Homo sapiens) (UniProt O95819)", "experiment": "Binding affinity to wild-type human partial length MAP4K4 (M1 to R310 residues) expressed in bacterial expression system assessed as residual binding level at 1 uM by Kinomescan method relative to control"}, "[11]": {"target": "Dual specificity protein kinase CLK2 (Homo sapiens) (UniProt P49760)", "experiment": "Binding affinity to wild-type human partial length CLK2 (D144 to R498 residues) expressed in bacterial expression system assessed as residual binding level at 1 uM by Kinomescan method relative to control"}, "[12]": {"system": "Hepatocyte growth factor receptor (Homo sapiens), P08581 [M1250T]", "experiment": "Binding affinity to human partial length MET M1250T mutant (D1010 to S1367 residues) expressed in bacterial expression system assessed as residual binding level at 1 uM by Kinomescan method relative to control", "in_short": "(§1)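 Kinome-wide selectivity panel run by the KINOMEscan method, with the test compound at a single concentration of 1 μM. Wild-type and mutant kinases were profiled in the same screen.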"}, "[13]": {"experiment": "Drug uptake in mouse lung at 10 mg/kg, po after 2 hrs", "assay_type": "ADME, organism-based", "details": "read-out: Drug uptake"}, "[14]": {"target": "Serine/threonine-protein kinase pim-2 (Homo sapiens) (UniProt Q9P1W9)", "experiment": "Binding affinity to wild-type human partial length PIM2 (M1 to E291 residues) expressed in bacterial expression system assessed as residual binding level at 1 uM by Kinomescan method relative to control"}, "[15]": {"experiment": "Oral bioavailability in mouse at 10 mg/kg", "assay_type": "ADME, organism-based", "details": "in vivo"}, "[16]": {"target": "Serine/threonine-protein kinase ULK3 (Homo sapiens) (UniProt Q6PHR2)", "experiment": "Binding affinity to wild-type human partial length ULK3 (M1 to Q290 residues) expressed in mammalian expression system assessed as residual binding level at 1 uM by Kinomescan method relative to control"}, "[17]": {"target": "Serine/threonine-protein kinase Nek9 (Homo sapiens) (UniProt Q8TD19)", "experiment": "Binding affinity to wild-type human partial length NEK9 (P32 to R328 residues) expressed in bacterial expression system assessed as residual binding level at 1 uM by Kinomescan method relative to control"}, "[18]": {"target": "Serine/threonine-protein kinase haspin (Homo sapiens) (UniProt Q8TF76)", "experiment": "Binding affinity to wild-type human partial length HASPIN (I452 to K798 residues) expressed in mammalian expression system assessed as residual binding level at 1 uM by Kinomescan method relative to control"}, "[19]": {"experiment": "Half life in mouse at 2 mg/kg, iv", "assay_type": "ADME, organism-based", "details": "in vivo"}, "[20]": {"experiment": "Cmax in mouse at 10 mg/kg, po", "assay_type": "ADME, organism-based", "parameters": "dose 10 mg/kg, route oral", "details": "in vivo"}, "[21]": {"target": "Phosphatidylinositol 3-kinase catalytic subunit type 3 (Homo sapiens) (UniProt Q8NEB9)", "experiment": "Binding affinity to wild-type human partial length VPS34 (S282 to H879 residues) expressed in mammalian expression system assessed as residual binding level at 1 uM by Kinomescan method relative to control"}, "[22]": {"target": "Serine/threonine-protein kinase pim-1 (Homo sapiens) (UniProt P11309)", "experiment": "Binding affinity to wild-type human partial length PIM1 (A15 to K313 residues) expressed in bacterial expression system assessed as residual binding level at 1 uM by Kinomescan method relative to control"}, "[23]": {"target": "Phosphatidylinositol 4-phosphate 5-kinase type-1 alpha (Homo sapiens) (UniProt Q99755)", "experiment": "Binding affinity to wild-type human full length PIP5K1A (M1 to H562 residues) expressed in bacterial expression system assessed as residual binding level at 1 uM by Kinomescan method relative to control"}, "[24]": {"target": "Mitogen-activated protein kinase kinase kinase 10 (Homo sapiens) (UniProt Q02779)", "experiment": "Binding affinity to wild-type human partial length MLK2 (V52 to W380 residues) expressed in bacterial expression system assessed as residual binding level at 1 uM by Kinomescan method relative to control"}, "[25]": {"target": "Receptor tyrosine-protein kinase erbB-2 (Homo sapiens, UniProt P04626)", "experiment": "Binding affinity to wild-type human partial length ERBB2 (K646 to V1225 residues) expressed in mammalian expression system assessed as residual binding level at 1 uM by Kinomescan method relative to control"}, "[26]": {"system": "Mast/stem cell growth factor receptor Kit (Homo sapiens), P10721 [A829P]", "experiment": "Binding affinity to human partial length KIT A829P mutant (I571 to D952 residues) expressed in mammalian expression system assessed as residual binding level at 1 uM by Kinomescan method relative to control", "in_short": "as §1"}, "[27]": {"target": "Epidermal growth factor receptor (Homo sapiens) (UniProt P00533)", "experiment": "Binding affinity to wild-type human partial length EGFR (R669 to V1011 residues) expressed in bacterial expression system assessed as residual binding level at 1 uM by Kinomescan method relative to control"}}}
{"smiles": "C=CC(=O)Nc1cc(Nc2ncc(Cl)c(Nc3ccccc3S(=O)(=O)C(C)C)n2)c(OC)cc1N(C)CCN(C)C", "values": [{"measurement": "Activity", "setting": "[1]", "result": 2.8, "unit": "%"}, {"measurement": "Activity", "setting": "[2]", "result": 46, "unit": "%"}, {"measurement": "Activity", "setting": "[3]", "result": 77, "unit": "%"}, {"measurement": "Activity", "setting": "[4]", "result": 96, "unit": "%"}, {"measurement": "Vd", "setting": "[5]", "result": 2.66, "unit": "L/kg"}, {"measurement": "Activity", "setting": "[6]", "result": 94, "unit": "%"}, {"measurement": "Activity", "setting": "[7]", "result": 4.5, "unit": "%"}, {"measurement": "Activity", "setting": "[8]", "result": 1.7, "unit": "%"}, {"measurement": "Activity", "setting": "[9]", "result": 71, "unit": "%"}, {"measurement": "Activity", "setting": "[10]", "result": 87, "unit": "%"}, {"measurement": "Activity", "setting": "[11]", "result": 1.7, "unit": "%"}, {"measurement": "Activity", "setting": "[12]", "result": 14, "unit": "%"}, {"measurement": "concentration at 2 h", "setting": "[13]", "result": 4.64, "unit": "µM"}, {"measurement": "Activity", "setting": "[14]", "result": 100, "unit": "%"}, {"measurement": "bioavailability", "setting": "[15]", "result": 24, "unit": "%"}, {"measurement": "Activity", "setting": "[16]", "result": 7.7, "unit": "%"}, {"measurement": "Activity", "setting": "[17]", "result": 70, "unit": "%"}, {"measurement": "Activity", "setting": "[18]", "result": 100, "unit": "%"}, {"measurement": "half-life", "setting": "[19]", "result": 75, "unit": "min"}, {"measurement": "Cmax", "setting": "[20]", "result": 520, "unit": "ng/mL"}, {"measurement": "Activity", "setting": "[21]", "result": 67, "unit": "%"}, {"measurement": "Activity", "setting": "[22]", "result": 83, "unit": "%"}, {"measurement": "Activity", "setting": "[23]", "result": 91, "unit": "%"}, {"measurement": "Activity", "setting": "[24]", "result": 80, "unit": "%"}, {"measurement": "Activity", "setting": "[25]", "result": 0, "unit": "%"}, {"measurement": "Activity", "setting": "[26]", "result": 45, "unit": "%"}, {"measurement": "Activity", "setting": "[27]", "result": 0, "unit": "%"}]}
